Experimental data published in article PMC5598522 (Toxicology Reports, 2014).

Experiments:
[1] = Body weight and food consumption in rat 2 year carcinogenicity study; assay type: in vivo
How it was run: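 Seven-week-old Wistar Han rats, 50 per sex per group, gavaged daily for 2 years with 0, 20, 60 or 180 (female)/120 (male) mg/kg/day. Vehicle was 1% carboxymethylcellulose with 0.1% polysorbate 80 (w/v) at 5 mL/kg. Body weights taken pretreatment, daily to Week 13, then weekly. Analysis by Hartley's jackknifed F-max test and Fisher's F-protected t-test.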

[2] = Exposure in rat micronucleus in vivo assay; conditions: Alderly Park (Wistar derived), 2000 mg/kg
dopamine D1 receptor = dopamine D1 receptor (Homo sapiens, UniProt P21728); assay: Dopamine D1 receptor radioligand binding; conditions: 10 μM, [3H] SCH-23390, human recombinant CHO cells
How it was run: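 Human recombinant receptors expressed in CHO cells (D1, D2L) or CHO-K1 cells (D4.2) were used in radioligand binding assays with [3H]SCH-23390 (D1), [3H]spiperone (D2L) or [3H]dopamine (D4.2). The test compound or its metabolite was tested at a single concentration of 10 μM. Results are expressed as percent inhibition of specific binding.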

[3] = Human free systemic Cmax in clinical studies; assay type: in vivo; conditions: based on 99.2% protein binding
[4] = Plasma exposure in ovariectomized rat study; assay type: in vivo; conditions: Ticagrelor 180 mg/kg/day, Day 1, 5 h post dose
How it was run: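 Female Han Wistar rats (350–375 g) ovariectomized and fitted with jugular and femoral vein catheters, then housed tethered at 23 ± 1 °C. Dosed orally at 180 mg/kg/day in 1% sodium carboxymethylcellulose/0.1% polysorbate 80, n = 10 per group. On Day 1, 0.5 mL blood taken 5 h post-dose into lithium heparin; exposure measured by protein precipitation and LC-MS/MS.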

Chain of dopamine D1 receptor (P21728 whole entry): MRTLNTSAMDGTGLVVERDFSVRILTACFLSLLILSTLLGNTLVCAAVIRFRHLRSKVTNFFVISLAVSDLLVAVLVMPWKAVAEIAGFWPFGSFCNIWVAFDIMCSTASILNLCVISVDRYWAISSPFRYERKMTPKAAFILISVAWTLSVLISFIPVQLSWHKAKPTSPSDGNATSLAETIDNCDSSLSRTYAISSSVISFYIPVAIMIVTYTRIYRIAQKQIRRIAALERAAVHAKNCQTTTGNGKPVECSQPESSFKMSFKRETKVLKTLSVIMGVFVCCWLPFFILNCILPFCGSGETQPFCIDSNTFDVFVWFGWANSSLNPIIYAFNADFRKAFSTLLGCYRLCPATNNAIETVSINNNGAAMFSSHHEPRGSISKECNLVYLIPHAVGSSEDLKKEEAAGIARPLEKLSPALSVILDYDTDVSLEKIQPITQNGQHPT

CCCSc1nc(N[C@@H]2C[C@H]2c2ccc(F)c(F)c2)c2nnn([C@@H]3C[C@H](OCCO)[C@@H](O)[C@H]3O)c2n1 [Ticagrelor]
Body weight lower than the control group by the end of study ([1]; female rats, 180 mg/kg/day): approximately 20% | Food consumption ([1]; female rats, 180 mg/kg/day): significantly decreased food consumption in 10 out of the last 14 measurements | Food consumption ([1]; male rats): no consistent food consumption differences | Body weight difference from the control group at the end of the study ([1]; male rats, high dose group (120 mg/kg/day)): ≤ 10% | AUC ([2]; female): 1140 to 1360 µg·h/mL | Cmax ([2]; female): 45000 to 53000 ng/mL | AUC ([2]; male): 794 to 1240 µg·h/mL | Inhibition of radioligand binding at the D1 receptor (dopamine D1 receptor): neither Ticagrelor nor metabolite caused inhibition | Human free systemic Cmax [3]: 0.012 µM | Plasma exposure (mean ± SD) [4]: 33.2 ± 10.6 µM
